Results reported in paper PMC5774476 (Drug Design, Development and Therapy, 2018).
Like-named read-outs stand apart in the source and are kept apart here.

What was measured:
[1] = test system: WiDR cells; experiment: MTT cytotoxicity assay on WiDR colorectal cancer cells; assay type: cell-based; settings: for IC50: Homo sapiens, WiDr, 24 h; for SI (selectivity index): ratio of IC50 in Vero versus that in WiDR cells, selective if >3
How it was run: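 WiDR cells grown in RPMI 1640 with 0.1 mg/mL streptomycin (5% CO2, 37°C); confluent cells seeded 1×10^4/well for 24 h, then exposed 24 h to test compound (1% DMSO solution diluted in medium) at 3.906–500 µg/mL. MTT 4 h, formazan dissolved overnight in 10% SDS/0.01 N HCl, A595. Viability vs untreated and cell-free controls; IC50 by probit, mean of three experiments; SI = Vero IC50/WiDR IC50.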

[2] = IC50 slightly higher than that of chloroquine; cited from earlier work

With `COc1cccc2c1C(=O)c1c(O)c3c(c(O)c1C2=O)C[C@@](O)(C(=O)CO)C[C@@H]3O[C@H]1C[C@H](N)[C@H](O)[C@H](C)O1` [Doxorubicin, doxorubicin, reference compound] the IC50 ([1]; read-out: IC50 (µM) WiDR) was 3.04 ± 0.184 µM, the IC50 ([1]; read-out: IC50 (µg/mL) WiDR) was 1.65 ± 0.19 µg/mL and the “SI (selectivity index)” value [1] was 49.38.
For `O=c1c2ccc(O)cc2oc2c(O)c(O)ccc12` [Compound 5, 3,4,6-trihydroxyxanthone], the IC50 ([1]; read-out: IC50 (µM) WiDR) was 37.8 ± 10.6 µM, the IC50 ([1]; read-out: IC50 (µg/mL) WiDR) was 9.23 ± 2.58 µg/mL and the “cytotoxicity category (CSIR criteria)” value ([1]; WiDR cell line) was “moderate (moderate (6.25 µg/mL < mean IC50 <15 µg/mL))”. The “cytotoxic activity (in words)” value ([1]; WiDR cells, MTT) was “exhibited cytotoxic activity”, the “SI (selectivity index)” value [1] was 66.39 and the “SI (selectivity index)” value ([1]; listed as compound 5) was 66.40. The antimalarial activity [2] was “good antimalarial activity”.
